In series [1] the test system is Plasmodium falciparum. The series is described as follows: Antiplasmodial activity against chloroquine-sensitive Plasmodium falciparum Ghana in human erythrocytes after 72 hrs by Malstat assay. It is filed as functional, organism-based. Summed up: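 P. falciparum Ghana strain grown in human erythrocytes in RPMI-1640 at 37 °C under 3% O2, 4% CO2, 93% N2. Exposure to compounds lasted 72 h. Multiplication was read by Malstat with absorbance at 655 nm, and % growth inhibition was taken against negative blanks.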

Series [2] in a line: Cytotoxicity against human MRC5 SV2 cells after 72 hrs by resazurin-based fluorometric assay. It is filed as cell-based. The note with it: MRC5, 72 h. The procedure, abridged: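 MRC-5 SV2 fibroblasts were kept in MEM with 20 mM L-glutamine and 5% FCS at 37 °C, 5% CO2. Cells were seeded at 10⁴/well onto prediluted compounds and incubated 72 h. Viability was read fluorimetrically after resazurin addition.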
On the technique in general: Alamar Blue is a resazurin reagent that responds to reducing activity.

The nature of series [3]: Selectivity index, ratio of IC50 for human MRC5 SV2 cells to IC50 for chloroquine-sensitive Plasmodium falciparum Ghana. The series is classed as toxicity, cell-based. As to conditions: read-out: Ratio IC50.
For series [4], the target named is Nucleic Acid. The experiment in a line: Binding affinity to DNA assessed as intercalation after 24 hrs by DNA-methyl green assay. The series is classed as nucleic-acid assay. The procedure, abridged:
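DNA-methyl green reagent (20 mg in 100 mL 0.05 M Tris HCl pH 7.5 with 7.5 mM MgSO4, stirred 24 h at 37 °C) was added to dried compound. A620 was read at 0 and after 24 h at 25 °C. […] Cryptolepine was the positive control.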

Series [5] addresses T1, Histidine-rich protein PFHRP-II (Plasmodium falciparum, UniProt P05227).
T1 sequence (P05227 whole entry): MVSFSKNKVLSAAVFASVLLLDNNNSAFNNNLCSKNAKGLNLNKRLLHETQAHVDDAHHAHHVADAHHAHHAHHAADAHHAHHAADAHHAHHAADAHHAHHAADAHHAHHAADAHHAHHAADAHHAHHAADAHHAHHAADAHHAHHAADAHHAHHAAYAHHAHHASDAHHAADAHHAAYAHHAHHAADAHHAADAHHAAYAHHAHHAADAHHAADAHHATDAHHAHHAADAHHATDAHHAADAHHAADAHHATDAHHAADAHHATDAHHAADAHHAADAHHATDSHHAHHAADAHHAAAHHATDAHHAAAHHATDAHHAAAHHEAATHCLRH
The experiment in a line: Inhibition of beta-hematin formation after 18 hrs by microtiter plate assay. It is filed as functional.

For the compound `Cn1c2nc3ccc(Cl)cc3c-2cc2ccccc21`, the IC50 is 29 µM in series [1], greater than 64 µM in series [2], greater than 1000 µM in series [4] and 1.23 milliequivalent in series [5]. Moreover, in series [3], the selectivity ratio was greater than 2.
The corresponding values for `CCN(CC)CCCC(C)Nc1c2c(Cl)cccc2nc2[nH]c3ccccc3c12` (stereo not given) are 1.2 µM, 20 µM, greater than 1000 µM, 3.05 milliequivalent and 17.
As for `Cn1c2nc3ccccc3c-2c(Cl)c2ccccc21` [11-CHLORONEOCRYPTOLEPINE], the figures for the IC50 in series [1] and in series [2] were greater than 64 µM and 5 µM, respectively. The selectivity ratio in series [3] was less than 0.08.
For `Clc1ccc2nc3[nH]c4ccccc4c3c(NCCN3CCCC3)c2c1`, the IC50 was 3 µM in series [1], greater than 64 µM in series [2], greater than 1000 µM in series [4] and 5.4 milliequivalent in series [5]. Also, the selectivity ratio in series [3] is greater than 21.
Take `CCN(CC)CCCC(C)Nc1ccc2c3cc4ccccc4n(C)c-3nc2c1` (stereo not given): the IC50 was 0.01 µM in series [1], 18 µM in series [2], 219 µM in series [4] and 4.4 milliequivalent in series [5]. Besides, the selectivity ratio in series [3] stood at 1800.
As for `Cn1c2nc3ccccc3c-2cc2ccccc21` [NEOCRYPTOLEPINE], the IC50 worked out at 11 µM in series [2] and 5.97 milliequivalent in series [5]. Also, in series [3], the selectivity ratio is 0.4.
Take `Cn1c2nc3ccccc3c-2c(Cl)c2ccc(Cl)cc21`: the IC50 in series [1] was greater than 64 µM; in series [2], 27 µM; in series [5], 1.14 milliequivalent. Besides, in series [3], the selectivity ratio was less than 0.4.
Consider `Cn1c2nc3cc(Cl)ccc3c-2cc2ccccc21`, for which the IC50 in series [1] was greater than 64 µM; in series [2], greater than 64 µM; in series [4] it was greater than 1000 µM; in series [5], 1.55 milliequivalent.
Consider `CCN(CC)CCCC(C)Nc1c2ccc(Cl)cc2nc2[nH]c3ccccc3c12` (stereo not given), for which the IC50 in series [1] was 0.14 µM; in series [2], 15 µM; in series [4], greater than 1000 µM; in series [5] it was 4.43 milliequivalent. Moreover, the selectivity ratio in series [3] came out at 107.
As for `CCN(CC)CCCC(C)Nc1c2c3ccccc3nc-2n(C)c2ccccc12` (stereo not given), the IC50 was 0.62 µM in series [1], 20 µM in series [2], 312 µM in series [4] and 4.11 milliequivalent in series [5]. Besides, in series [3], the selectivity ratio stood at 32.
As to `Cn1c2nc3ccccc3c-2cc2cc(Cl)ccc21`, the IC50 in series [1] is 52 µM; in series [2] it was greater than 64 µM; in series [4] it was greater than 1000 µM; in series [5] it was 1.31 milliequivalent. For the same compound, the selectivity ratio in series [3] was greater than 1.
Regarding `CCN1CCCC1CNc1c2cc(Cl)ccc2nc2[nH]c3ccccc3c12` (stereo not given), the IC50 was 0.38 µM in series [1], 15 µM in series [2], greater than 1000 µM in series [4] and 1.53 milliequivalent in series [5]. The selectivity ratio in series [3] worked out at 39.
For the compound `CN1CCN(c2c3cc(Cl)ccc3nc3[nH]c4ccccc4c23)CC1`, the IC50 in series [1] is 2.46 µM; in series [2] it was 3 µM; in series [4], greater than 1000 µM; in series [5], 2.09 milliequivalent. Besides, in series [3], the selectivity ratio is 1.
With `CCN(CC)CCCC(C)Nc1ccc2c(c1)cc1c3ccccc3nc-1n2C` (stereo not given), the IC50 in series [1] stood at 0.03 µM; in series [2], 7.2 µM; in series [4], 128 µM; in series [5], 1.45 milliequivalent. Moreover, the selectivity ratio in series [3] was found to be 240.
Take `Cn1c2nc3ccccc3c-2cc2ccc(Cl)cc21`: the IC50 turned out to be 41.1 µM in series [1] and 21 µM in series [2]. Also, the selectivity ratio in series [3] came out at 0.5.
As to `CCN(CC)CCCC(C)Nc1ccc2cc3c4ccccc4nc-3n(C)c2c1` (stereo not given), the IC50 in series [1] is 0.015 µM; in series [2], 16 µM. In addition, the selectivity ratio in series [3] came out at 1070.

These data come from ChEMBL document CHEMBL1138479, “Synthesis and antiplasmodial activity of aminoalkylamino-substituted neocryptolepine derivatives” (J Med Chem, 2009).
